According to ChEMBL document CHEMBL4422620, “Synthesis of novel morpholine, thiomorpholine and N-substituted piperazine coupled 2-(thiophen-2-yl)dihydroquinolines as potent inhibitors of Mycobacterium tuberculosis” (Eur J Med Chem, 2019):
≈ marks a conversion by molar mass, not a printed value.

Legend:
[1] = Cytotoxicity against human HEK293T cells assessed as inhibition of cell growth at 50 ug/ml after 72 hrs by MTT assay relative to control; type: cell-based, HEK-293T; settings: read-out: GI
Procedure, shortened: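 HEK-293T cells exposed to compounds at 50 μg/mL for 72 h. Viability was read as cellular conversion of MTT to formazan and expressed as percentage inhibition.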

[2] = tested on: Mycobacterium tuberculosis; test: Antitubercular activity against Mycobacterium tuberculosis H37Rv after 7 days by Alamar blue assay; type: functional; settings: 168 h
Procedure, shortened: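 M. tuberculosis H37Rv inoculum from fresh LJ medium resuspended in 7H9-S (7H9 broth, 0.1% casitone, 0.5% glycerol, OADC), adjusted to McFarland No. 1, diluted 1:20. Serial two-fold drug dilutions in 7H9-S, with growth and sterile controls. Incubated at 37°C in normal atmosphere for 7 days, then Alamar blue added and plates re-incubated overnight. MIC was the lowest concentration fully inhibiting growth.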

SMILES | inhibition at 72 h, 50 ug/ml [1] [%] | MIC [2] [µg/mL]
ClC1=C(CN2CCOCC2)CCc2nc(-c3cccs3)ccc21 | 34 | 6.25 (≈ 18 µM)
CO[C@H]1/C=C/O[C@@]2(C)Oc3c(C)c(O)c4c(O)c(c(/C=N/N5CCN(C)CC5)c(O)c4c3C2=O)NC(=O)/C(C)=C\C=C\[C@H](C)[C@H](O)[C@@H](C)[C@@H](O)[C@@H](C)[C@H](OC(C)=O)[C@@H]1C [RIFAMPIN] |  | 0.2 (≈ 0.243 µM)
Cc1ccccc1N1CCN(CC2=C(Cl)c3ccc(-c4cccs4)nc3CC2)CC1 |  | 25 (≈ 57.3 µM)
ClC1=C(CN2CCN(Cc3ccc4c(c3)OCO4)CC2)CCc2nc(-c3cccs3)ccc21 |  | 25 (≈ 52.1 µM)
COc1ccccc1N1CCN(CC2=C(Cl)c3ccc(-c4cccs4)nc3CC2)CC1 | 36.7 | 6.25 (≈ 13.8 µM)
CC(C)(C)OC(=O)N1CCN(CC2=C(Cl)c3ccc(-c4cccs4)nc3CC2)CC1 |  | 25 (≈ 56.1 µM)
O=C(O)c1cn(C2CC2)c2cc(N3CCNCC3)c(F)cc2c1=O [CIPROFLOXACIN] |  | 1.56 (≈ 4.71 µM)
Fc1ccccc1N1CCN(CC2=C(Cl)c3ccc(-c4cccs4)nc3CC2)CC1 | 32.6 | 6.25 (≈ 14.2 µM)
NNC(=O)c1ccncc1 [ISONIAZID] |  | 0.1 (≈ 0.729 µM)
ClC1=C(CN2CCN(c3ccc(Cl)cc3)CC2)CCc2nc(-c3cccs3)ccc21 |  | 25 (≈ 54.8 µM)
O=C(C1CC1)N1CCN(CC2=C(Cl)c3ccc(-c4cccs4)nc3CC2)CC1 | 28.9 | 3.12 (≈ 7.55 µM)
ClC1=C(CN2CCN(Cc3ccc(Cl)cc3)CC2)CCc2nc(-c3cccs3)ccc21 |  | 12.5 (≈ 26.6 µM)
ClC1=C(CN2CCN(c3ccccn3)CC2)CCc2nc(-c3cccs3)ccc21 | 20.1 | 1.56 (≈ 3.69 µM)
ClC1=C(CN2CCSCC2)CCc2nc(-c3cccs3)ccc21 |  | 25 (≈ 68.9 µM)
ClC1=C(CN2CCN(Cc3ccccc3)CC2)CCc2nc(-c3cccs3)ccc21 | 19.9 | 1.56 (≈ 3.58 µM)
ClC1=C(CN2CCN(c3ccccc3)CC2)CCc2nc(-c3cccs3)ccc21 |  | 25 (≈ 59.2 µM)
ClC1=C(CN2CCN(CC3OCCO3)CC2)CCc2nc(-c3cccs3)ccc21 |  | 12.5 (≈ 28.9 µM)
CC(=O)c1ccc(N2CCN(CC3=C(Cl)c4ccc(-c5cccs5)nc4CC3)CC2)cc1 |  | 25 (≈ 53.9 µM)
FC(F)(F)c1ccc(N2CCN(CC3=C(Cl)c4ccc(-c5cccs5)nc4CC3)CC2)cc1 |  | 25 (≈ 51 µM)
CC[C@@H](CO)NCCN[C@@H](CC)CO [ETHAMBUTOL] |  | 3.13 (≈ 15.3 µM)
